For series [1], the species on record is Mus musculus. Description: Effect on CNS activity in mouse by maximal metrazole shock test. The series is classed as functional, organism-based. Conditions: Central nervous system.
The species entered for series [2] is Mus musculus. Kind of series: Analgesic activity in mouse by hot-plate test. The series is classed as functional. For orientation: Thermal pain tests record how soon the animal reacts.
Series [3] concerns Mus musculus. Description: Antidepressant activity in mouse assessed as reversal of reserpine-induced hypothermia measured as cumulative temperature rise at 30 mg/kg administered 17 hrs post reserpine-challenge. The series is classed as functional. Summed up:
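Groups of six mice pretreated with reserpine 2 mg/kg sc; compound given 17 h later. Gastric temperature read just before dosing (t0) and at 2, 4 and 6 h. Cumulative rise T = (t2 + t4 + t6) − 3t0, averaged per group, in °C.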

Series [4] is filed under the species Mus musculus. Kind of series: Effect on CNS activity in mouse by maximal electroshock test. The series is classed as functional, organism-based. Conditions: Central nervous system. Background: In the maximal electroshock model the usual endpoint is tonic extension of the hind limbs.
The species entered for series [5] is Mus musculus. Kind of series: Effect on locomotor activity in mouse. The series is classed as functional, organism-based.
For series [6], the species on record is Mus musculus. Kind of series: Neurotoxicity in mouse by stationary rod test. The series is classed as toxicity, organism-based. Conditions: in vivo.
Series [7] is filed under the species Mus musculus. Description: animal or person. Conditions: route oral. The series is classed as functional.
Series [8] concerns Mus musculus. Kind of series: Analgesic activity in mouse assessed as inhibition of acetic acid-induced writhing response at 30 mg/kg, po administered 30 mins prior to acetic acid-challenge relative to control. The series is classed as functional. In outline: (§1)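 Mice in groups, dosed orally with vehicle or compound; 30 min later given dilute acetic acid ip (0.4 mL, 0.25%). Total squirming movements counted.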

Series [9] has as its system Mus musculus. Kind of series: Analgesic activity in mouse assessed as inhibition of acetic acid-induced writhing response at 100 mg/kg, po administered 30 mins prior to acetic acid-challenge relative to control. The series is classed as functional. In outline: as §1
In general terms: Writhing tests count abdominal constrictions after an irritant is injected.

The source made the active and inactive calls. No cut-off for these calls is given here. Some results are limits rather than exact numbers.

One may read the ED50 as the dose that gives a 50% effect, or the effect in half of the subjects. Higher therefore signals a need for a large dose. In general, inhibition in vivo refers to the share of the control response that was lost under treatment. Consider `CN1CCCC12CCc1ccccc1C2.Cl` (stereo not given), for which the result in the series listed under Mus musculus [1], in the series filed under Mus musculus [4] and in the series filed under Mus musculus [5] was inactive. In addition, it took a dose of 7.4 mg/kg to reach the 50% effect level in the series listed under Mus musculus [2] (ED50). Also, the T in the series on Mus musculus [3] stood at 2.7 °C. Further, in the series filed under Mus musculus [6], the Activity entry is “Non-toxic”. The molecule also came in with an inhibition in vivo at 10 mg/kg in the series listed under Mus musculus [7] of 100%.

For the molecule `CN1CC[C@]23c4c5ccc(O)c4O[C@H]2[C@@H](O)C=C[C@H]3[C@H]1C5.Cl` [MORPHINE HYDROCHLORIDE], in the series on Mus musculus [3], the T amounted to 0.3 °C. Also, the inhibition in vivo at 10 mg/kg in the series listed under Mus musculus [7] worked out at 100%.

As to `Br.Oc1ccc2c(c1)CCC1(CCCN1)C2` (stereo not given), the outcome in the series filed under Mus musculus [1], in the series listed under Mus musculus [4] and in the series filed under Mus musculus [5] was inactive. In the series with Mus musculus [3], the T was determined as 0.7 °C. For the same molecule, the inhibition in vivo at 30 mg/kg with Mus musculus [8] came out at 0%. Further, the Activity entry in the series filed under Mus musculus [6] is recorded as “Non-toxic”.

`CN(C)CCCN1c2ccccc2CCc2ccccc21` [IMIPRAMINE]: the T in the series with Mus musculus [3] turned out to be 8 °C. Moreover, the inhibition in vivo at 30 mg/kg with Mus musculus [8] is 50%.

For `Cl.c1ccc2c(c1)CCC1(CCCN1)C2` (stereo not given), the result in the series filed under Mus musculus [1], in the series listed under Mus musculus [4] and in the series listed under Mus musculus [5] was inactive. The molecule further gave an ED50 in the series filed under Mus musculus [2] of 7.1 mg/kg. The T in the series with Mus musculus [3] is 4.5 °C. Also, the Activity result in the series listed under Mus musculus [6] is “Non-toxic”. Further, the inhibition in vivo at 10 mg/kg in the series filed under Mus musculus [7] was found to be 100%.

For `Br.CN1CCCC12CCc1cc(O)ccc1C2` (stereo not given), the result in the series listed under Mus musculus [1], in the series filed under Mus musculus [4] and in the series listed under Mus musculus [5] was inactive. In the series on Mus musculus [3], the T was 0.7 °C. Also, the inhibition in vivo at 30 mg/kg in the series on Mus musculus [8] came to 75%. In the series filed under Mus musculus [6], the Activity entry is recorded as “Non-toxic”.

Turning to `COc1ccc2c(c1)CCC1(CCCN1)C2.Cl` (stereo not given), the result in the series filed under Mus musculus [1], in the series filed under Mus musculus [4] and in the series filed under Mus musculus [5] was inactive. In addition, the T with Mus musculus [3] was determined as 0.2 °C. Moreover, in the series with Mus musculus [8], the inhibition in vivo at 30 mg/kg was determined as 50%. Also, the Activity result in the series listed under Mus musculus [6] is “Non-toxic”.

Consider `Cl.c1ccc2c(c1)CC1(CCCN1)C2`, for which the result in the series filed under Mus musculus [1], in the series listed under Mus musculus [4] and in the series filed under Mus musculus [5] was inactive. In the series filed under Mus musculus [2], this molecule gave an ED50 greater than 30 mg/kg. Moreover, the T in the series on Mus musculus [3] worked out at 5.1 °C. In addition, in the series listed under Mus musculus [6], the Activity result is on record as “Non-toxic”. For the same molecule, the inhibition in vivo at 10 mg/kg in the series listed under Mus musculus [7] was 50%.

As for `CN1CCCC12Cc1ccccc1C2.Cl`, the result in the series listed under Mus musculus [1], in the series filed under Mus musculus [4] and in the series filed under Mus musculus [5] was inactive. In addition, the inhibition in vivo at 100 mg/kg with Mus musculus [9] turned out to be 50%. Also, the T in the series with Mus musculus [3] came to 5.1 °C. Further, the Activity result in the series filed under Mus musculus [6] was “Non-toxic”.

Turning to `Br.COc1ccc2c(c1)CCC1(CCCN1C)C2` (stereo not given), the result in the series filed under Mus musculus [1], in the series filed under Mus musculus [4] and in the series listed under Mus musculus [5] was inactive. The T in the series with Mus musculus [3] is 1.2 °C. The inhibition in vivo at 30 mg/kg in the series with Mus musculus [8] stood at 75%. Also, in the series listed under Mus musculus [6], the Activity entry is “Non-toxic”.

These data come from ChEMBL document CHEMBL3244407, “Synthesis of spiro[tetralin-2,2'-pyrrolidine] and spiro[indan-2,2'-pyrrolidine] derivatives as potential analgesics” (J Med Chem, 1978).
